As a reminder, the kinetic solubility is solubility judged after dilution from a stock solution rather than from solid. Usually EC50 stands for the concentration that produces a half-maximal response. By CC50 is commonly meant the concentration giving 50% cytotoxicity. A high value points to lower toxicity to the cells. For orientation: half-life means the time in which the quantity being followed falls by half. Higher therefore signals slow decline.

Data set [1] is described as follows: Aqueous solubility by HPLC-UV. It is filed as physicochemical.
The test system of the next data set is wild-type HIV-1 (NL4-3). The data set is described as follows: Anti-HIV activity against wild-type HIV-1. It is filed as cell-based. The following applies: Human immunodeficiency virus 1, NL43, TZM-bl, read-out: EC50 NL4-3. The essentials: (§1)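 Wild-type HIV-1 NL4-3 and the E138K+M184I resistant strain were tested in parallel in TZM-bl cells, with a reference NNRTI alongside. EC50 was read from luciferase reporter gene expression. New analogues were tested up to 100 ng/mL, with at least three experiments (n = 3). Fold change is the resistant-strain EC50 divided by the wild-type EC50.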

Another data set has as its system NL4-3 variant E138K. It is filed as cell-based, HIV-1.
The test system of data set [2] is NL4-3 variant E138K+M184I. It is filed as cell-based, HIV-1. The essentials:
as §1

A short description of a further data set: Cytotoxicity. It is filed as cell-based. The following applies: human, TZM-bl cells.
A short description of data set [3]: Human plasma stability assay. It is filed as in vitro ADME.
The mark [4] stands for this setting: 0.01 M HCl, pH 2, aqueous with cosolvent or surfactant or cyclodextrin.
The mark [5] stands for this setting: EC50(resistant viral strain)/EC50(wild-type viral strain).

≈ marks a conversion by molar mass, not a printed value.

The compound `Cc1cc(/C=C/C#N)cc(C)c1Nc1ccnc(Nc2ccc(C#N)cc2)n1` [compound 2, rilpivirine, reference compound] yielded a kinetic solubility at 4 h in data set [1] (setting [4]) of 86.8 µg/mL (≈ 237 µM).
For `Cc1cc(/C=C/C#N)cc(C)c1Oc1cc(Nc2ccc(C#N)cc2)c(N)cc1C(N)=O` [compound 3], the EC50 in the data set with wild-type HIV-1 (NL4-3) was determined as 1.82 ± 0.57 nM; with NL4-3 variant E138K (Human immunodeficiency virus 1, NL43, TZM-bl, read-out: EC50 E138K), 3.55 ± 0.64 nM; in data set [2] (Human immunodeficiency virus 1, NL43, TZM-bl, read-out: EC50 E138K+M184I), 3.55 ± 1.02 nM. For the same compound, in the data set on NL4-3 variant E138K (setting [5]), the “Resistance fold change (FC) E138K” value is reported as 1.9. The “Resistance fold change (FC) E138K+M184I” value in data set [2] (setting [5]) is reported as 1.9. The compound also registered a CC50 in “Cytotoxicity” of over 23.6 µM. The solubility (kinetic) at 4 h came out at 2.09 µg/mL (≈ 4.94 µM) in data set [1] (setting [4]) and 0.63 µg/mL (≈ 1.49 µM) in data set [1] (phosphate buffer, pH 7.4, aqueous with cosolvent or surfactant or cyclodextrin).
Consider `CC(C)NCC(O)COc1cccc2ccccc12` (stereo not shown) [propranolol], for which, in data set [3], the half-life at 10 μg/mL was 3.33 days.

The record behind these values is article PMC5503476 (Bioorganic & medicinal chemistry letters, 2017).
